Results from ChEMBL document CHEMBL1811777, “Rational design of potent, small, synthetic allosteric inhibitors of thrombin” (J Med Chem, 2011).
Activity calls are given as the source filed them. No cut-off for these calls is given here.

Legend:
Prothrombin [1] = biological target: T1, Prothrombin (Homo sapiens, UniProt P00734); assay: Inhibition of human alpha-thrombin assessed as spectrozyme TH hydrolysis after 10 mins by spectrophotometric analysis
How it was run: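 Human α-thrombin (~5 nM initial) preincubated 10 min with inhibitor (4 μg/ml to 5 mg/ml stocks) at 25 °C. Buffer: 20 mM Tris-HCl pH 7.4, 100 mM NaCl, 2.5 mM CaCl2, 0.1% PEG 8000. Fractional residual activity fitted to logistic equation (Hill slope fixed at 1) for IC50 and efficacy ΔY.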

Plasma [2] = assay: Anticoagulant activity in human plasma assessed as concentration required to double the activated partial thromboplastin time; type: functional
Plasma [3] = assay: Anticoagulant activity in human plasma assessed as concentration required to double the prothrombin time; type: functional
How it was run: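 One-stage recalcification PT on a fibrometer. 10 μL inhibitor brought to 100 μL with citrated human plasma, incubated 30 s at 37 °C, then 200 μL prewarmed thromboplastin added and clotting time recorded. Deionized water gave baseline clotting time. Duplicates; concentration doubling PT read from clotting time versus concentration.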

Prothrombin [4] = biological target: T1, Prothrombin; assay: Non-competitive inhibition of human alpha-thrombin assessed as spectrozyme TH hydrolysis at 1.5 to 30 uM by Michaelis-Menten equation analysis
How it was run: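 Spectrozyme TH (10 to 600 μM) hydrolysed by 5–10 nM human thrombin at fixed inhibitor levels (0–30 μM) in 20 mM Tris-HCl pH 7.4, 37 °C. Initial rate taken from linear A405 rise with under 10% substrate consumption. KM and VMAX obtained by fitting the Michaelis-Menten equation.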

Compound | IC50 (Prothrombin [1]; read-out: IC50) [µM] | 2aPTT (Plasma [2]) [µM] | IC50 (Prothrombin [1]; read-out: pIC50 (converted)) [µM] | 2PT (Plasma [3]) [µM] | inhibition (Prothrombin [4])
COc1cc2oc(C)c(C(=O)O)c2cc1OCc1oc2cc(OC)c(OS(=O)(=O)[O-])cc2c1C(=O)O.[Na+] | 374 | >1000 |  |  | 
CCOC(=O)c1c(CN2CCOCC2)oc2cc(OC)c(OS(=O)(=O)O)cc12 | > 7000 |  |  |  | 
CCOC(=O)c1c(C)oc2cc(OCc3oc4cc(OC)c(OS(=O)(=O)O)cc4c3C(=O)OCC)c(OS(=O)(=O)O)cc12 | 764 |  | 759 |  | 
COc1cc2oc(C)c(C(=O)N3CCOCC3)c2cc1OS(=O)(=O)O | > 2000 |  |  |  | 
COCCOC(=O)c1c(C)oc2cc(OC)c(OCc3oc4cc(OC)c(OS(=O)(=O)[O-])cc4c3C(=O)OCCOC)cc12.[Na+] | 375 | >1000 |  |  | 
CCOC(=O)c1c(C)oc2cc(OC)c(OCc3oc4cc(OS(=O)(=O)O)c(OS(=O)(=O)O)cc4c3C(=O)OCC)cc12 | 365 |  | 363 |  | 
CCOC(=O)c1c(C)oc2cc(OCC)c(OCc3oc4cc(OCC)c(OS(=O)(=O)[O-])cc4c3C(=O)OCC)cc12.[Na+] | 121 | 530 |  |  | 
COc1cc2oc(C)c(C(=O)OC(C)(C)C)c2cc1OS(=O)(=O)[O-].[Na+] | > 3000 | >2000 |  |  | 
C=CCOC(=O)c1c(C)oc2cc(OC)c(OS(=O)(=O)O)cc12 | > 3000 |  |  |  | 
CCOC(=O)c1c(C)oc2cc(OC(C)C)c(OS(=O)(=O)O)cc12 | 13700 |  |  |  | 
COC(=O)c1c(C)oc2cc(OC)c(OCc3oc4cc(OC)c(OS(=O)(=O)[O-])cc4c3C(=O)OC)cc12.[Na+] | 37 | >1000 | 37.2 | 850 | 
COc1cc2oc(C)c(C(=O)N3CCOCC3)c2cc1OCc1oc2cc(OC)c(OS(=O)(=O)[O-])cc2c1C(=O)N1CCOCC1.[Na+] | > 7100 | >1000 |  |  | 
COCCOC(=O)c1c(C)oc2cc(OC)c(OS(=O)(=O)O)cc12 | > 2000 |  |  |  | 
CCOC(=O)c1c(C)oc2cc(OCC)c(OS(=O)(=O)O)cc12 | 20600 |  | 20000 |  | 
CCOC(=O)c1c(C)oc2cc(OCOC)c(OS(=O)(=O)[O-])cc12.[Na+] | > 16000 | >1200 |  |  | 
CCOC(=O)c1c(C)oc2cc(OC)c(OCc3oc4cc(OC)c(OS(=O)(=O)[O-])cc4c3C(=O)OCC)cc12.[Na+] | 60 | 740 |  | 2100 | Active
COC(=O)c1c(C)oc2cc(OC)c(OS(=O)(=O)O)cc12 | > 3000 |  |  |  | 
COc1cc2oc(C)c(C(=O)OC(C)(C)C)c2cc1OCc1oc2cc(OC)c(OS(=O)(=O)[O-])cc2c1C(=O)OC(C)(C)C.[Na+] | 7.3 | 355 | 7.24 |  | 
CCOC(=O)c1c(C)oc2cc(OC(=O)c3ccc(OC)cc3)c(OS(=O)(=O)[O-])cc12.[Na+] | 520 | 1250 |  | 1200 | 
CCOC(=O)c1c(COc2cc3c(C(=O)OCC)c(CN4CCOCC4)oc3cc2OC)oc2cc(OC)c(OS(=O)(=O)O)cc12 | 129 |  | 129 |  | 
CCOC(=O)c1c(C)oc2cc(OC(=O)N3CCOCC3)c(OS(=O)(=O)O)cc12 | > 25000 |  |  |  | 
CCOC(=O)c1c(C)oc2cc(OC(C)C)c(OCc3oc4cc(OC(C)C)c(OS(=O)(=O)O)cc4c3C(=O)OCC)cc12 | 30 |  |  |  | 
COc1cc2oc(C)c(C(=O)N3CCCCC3)c2cc1OS(=O)(=O)O | > 2000 |  |  |  | 
CCOC(=O)c1c(C)oc2cc(OC)c(OS(=O)(=O)O)cc12 | > 2500 |  |  |  | 
